The source made the active and inactive calls. No cut-off for these calls is given here.
Tests used:
[1] = target: T1, Tyrosine-protein kinase BTK (Homo sapiens, UniProt Q06187); experiment: Covalent inhibition of recombinant human GST-tagged BTK (2 to 659 end residues) expressed in baculovirus expression system assessed as inhibition constant using NH2-KKKAPFSWYLPEEG as substrate measured every 2 mins for 2 hrs in presence of ATP by microplate reader assay
[2] = target: T1, Tyrosine-protein kinase BTK; experiment: Binding affinity to recombinant unphosphorylated human GST-tagged BTK kinase domain (389 to 659 residues) expressed in insect cells incubated for 1 hr by Lanthascreen assay
[3] = target: T1, Tyrosine-protein kinase BTK; experiment: Covalent inhibition of recombinant human GST-tagged BTK (2 to 659 end residues) expressed in baculovirus expression system assessed as Kinact/Ki ratio using NH2-KKKAPFSWYLPEEG as substrate measured every 2 mins for 2 hrs in presence of ATP by microplate reader assay
[4] = target: T1, Tyrosine-protein kinase BTK; experiment: Time dependent inhibition of recombinant human GST-tagged BTK (2 to 659 end residues) expressed in baculovirus expression system using NH2-KKKAPFSWYLPEEG as substrate measured every 2 mins for 2 hrs in presence of ATP by microplate reader assay
[5] = target: T1, Tyrosine-protein kinase BTK; experiment: Covalent inhibition of recombinant human GST-tagged BTK (2 to 659 end residues) expressed in baculovirus expression system assessed as inactivation constant using NH2-KKKAPFSWYLPEEG as substrate measured every 2 mins for 2 hrs in presence of ATP by microplate reader assay
[6] = Half life of the compound at 25 degreeC; format: physicochemical
[7] = target: Tyrosine-protein kinase BTK (Mus musculus, UniProt P35991); experiment: Inhibition of BTK in C57Bl/6 mouse splenocyte assessed as reduction in anti-IgM-induced CD69 expression incubated for 1 hr followed anti-IgM stimulation and measured after overnight by flow cytometry analysis; format: tissue-based
Method in brief: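 Mouse splenocytes stimulated with anti-IgM. CD69 expression measured as the read-out.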

[8] = Half life in human pooled liver microsomes at 1 uM measured up to 60 mins in presence of NADPH by LC-MS/MS analysis; format: ADME, Microsome
[9] = Inhibition of BTK in Wistar rat whole blood assessed as reduction in anti-IgD-induced B220/CD86+ expression incubated for 1 hr followed anti-IgD stimulation and measured after overnight by flow cytometry analysis; format: tissue-based
Method in brief: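 B-cell activation induced by anti-IgD in rat whole blood, read as B220+CD86+ cells.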

Sequence of Tyrosine-protein kinase BTK (Mus musculus, UniProt P35991) (P35991 whole entry): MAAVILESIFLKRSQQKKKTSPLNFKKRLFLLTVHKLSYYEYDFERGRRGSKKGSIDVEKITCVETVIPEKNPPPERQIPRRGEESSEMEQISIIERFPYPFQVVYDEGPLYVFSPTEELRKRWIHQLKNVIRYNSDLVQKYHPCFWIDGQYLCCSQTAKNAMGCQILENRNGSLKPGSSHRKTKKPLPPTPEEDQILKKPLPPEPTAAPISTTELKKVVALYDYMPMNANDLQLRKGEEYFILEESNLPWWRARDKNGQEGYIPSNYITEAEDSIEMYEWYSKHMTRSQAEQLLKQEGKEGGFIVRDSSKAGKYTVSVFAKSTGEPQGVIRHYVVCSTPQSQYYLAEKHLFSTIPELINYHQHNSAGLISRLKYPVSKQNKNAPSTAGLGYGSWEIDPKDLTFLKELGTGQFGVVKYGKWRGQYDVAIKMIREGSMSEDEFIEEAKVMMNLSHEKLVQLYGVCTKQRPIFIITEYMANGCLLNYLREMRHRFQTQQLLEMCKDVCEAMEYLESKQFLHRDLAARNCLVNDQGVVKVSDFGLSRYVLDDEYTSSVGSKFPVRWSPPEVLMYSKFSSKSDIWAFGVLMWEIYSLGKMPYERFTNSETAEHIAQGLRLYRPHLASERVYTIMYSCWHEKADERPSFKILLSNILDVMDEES
T1 sequence (Q06187 whole entry, the tested form may be a part): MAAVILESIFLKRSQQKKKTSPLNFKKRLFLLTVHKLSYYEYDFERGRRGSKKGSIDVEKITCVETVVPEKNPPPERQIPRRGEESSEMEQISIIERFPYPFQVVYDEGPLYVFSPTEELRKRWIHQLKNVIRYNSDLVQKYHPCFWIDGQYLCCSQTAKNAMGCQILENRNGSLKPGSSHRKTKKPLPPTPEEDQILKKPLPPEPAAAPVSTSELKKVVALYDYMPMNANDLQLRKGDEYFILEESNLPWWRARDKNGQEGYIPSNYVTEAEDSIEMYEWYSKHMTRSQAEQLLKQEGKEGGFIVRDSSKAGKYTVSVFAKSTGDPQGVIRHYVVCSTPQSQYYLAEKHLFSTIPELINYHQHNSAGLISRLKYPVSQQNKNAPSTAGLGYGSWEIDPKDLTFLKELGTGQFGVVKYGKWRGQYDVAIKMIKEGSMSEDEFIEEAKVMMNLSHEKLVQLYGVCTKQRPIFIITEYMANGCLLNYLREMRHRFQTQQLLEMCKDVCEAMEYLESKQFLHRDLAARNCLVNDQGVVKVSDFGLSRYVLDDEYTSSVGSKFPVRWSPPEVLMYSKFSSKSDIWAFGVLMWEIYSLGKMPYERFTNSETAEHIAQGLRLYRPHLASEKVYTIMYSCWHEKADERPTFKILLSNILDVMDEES

SMILES	Ki [1] [µM]	Ratio [3] [M⁻¹ s⁻¹]	Kinact [5] [s⁻¹]	IC50 [7] [µM]	IC50 ([9]; Rattus norvegicus, Blood, 1 h) [µM]	also measured
C=CC(=O)N1CCC[C@@H](NC(=O)c2sc3nccc4c3c2NC(=O)N4c2ccc(OC(C)C)cc2)C1	4.22	60.7	0.000256			IC50 [2]: 0.12 µM; inhibition [4]: Active
O=C(N[C@@H]1CCCNC1)c1sc2nccc3c2c1NC(=O)N3c1ccc(Oc2ccccc2)cc1F						half-life [6]: 46 h
C=CC(=O)N1CCC[C@@H](NC(=O)c2sc3nccc4c3c2NC(=O)N4c2ccccc2C)C1	1.58	363	0.000573			
C=CC(=O)N1CCC[C@@H](NC(=O)c2sc3nccc4c3c2NC(=O)N4c2ccc(OC(C)C)cc2C)C1	0.337			0.042	0.46	
C=CC(=O)N1CCC[C@@H](NC(=O)c2sc3nccc4c3c2NC(=O)N4c2cc(OC(C)C)ccc2C)C1	3.29	67.5	0.000222			
C=CC(=O)N1CCC[C@@H](NC(=O)c2sc3nccc4c3c2NC(=O)N4c2ccc(Oc3ccccc3)cc2C(F)(F)F)C1	1.85	95.7	0.000177			
CCC(=O)N1CCC[C@@H](NC(=O)c2sc3nccc4c3c2NC(=O)N4c2ccc(OC(C)C)cc2)C1						IC50 [2]: 6.6 µM
CC(C)Oc1ccc(N2C(=O)Nc3c(C(=O)N[C@@H]4CCCNC4)sc4nccc2c34)cc1						IC50 [2]: 3.5 µM
C=CC(=O)N1CCC[C@@H](NC(=O)c2sc3nccc4c3c2NC(=O)N4c2ccccc2)C1	6.42	126	0.000807			

Continued, in another order:

Ki [1] [µM]	Ratio [3] [M⁻¹ s⁻¹]	Kinact [5] [s⁻¹]	IC50 [7] [µM]	IC50 ([9]; Rattus norvegicus, Blood, 1 h) [µM]	SMILES	also measured
0.00481			0.019		C=CC(=O)N1CCC[C@@H](NC(=O)c2sc3nccc4c3c2NC(=O)N4c2ccc(Oc3ccccc3)cc2C)C1 (stereo in doubt; 17)	half-life at 1 µM [8]: < 4 min; IC50 [9]: 0.14 µM
0.141			0.13	1.74	C=CC(=O)N1CC(NC(=O)c2sc3nccc4c3c2NC(=O)N4c2ccc(Oc3ccccc3)cc2C)C1	
0.0117			0.0079	0.13	C=CC(=O)C[C@@H]1CC[C@@H](NC(=O)c2sc3nccc4c3c2NC(=O)N4c2ccc(Oc3ccccc3)cc2C)C1	
0.15			0.4		C=CC(=O)N1CCC[C@@H](NC(=O)c2sc3nccc4c3c2NC(=O)N4c2ccc(Oc3ccccc3)cc2C)C1 (stereo in doubt; 16)	IC50 [9]: 2.45 µM
0.0092			0.02	0.18	C=CC(=O)N1CCC[C@@H](NC(=O)c2sc3nccc4c3c2NC(=O)N4c2ccc(Oc3ccccc3)cc2F)C1	
0.0148	17400	0.000257	0.08	0.1	C=CC(=O)N[C@H]1CCC[C@H]1NC(=O)c1sc2nccc3c2c1NC(=O)N3c1ccc(Oc2ccccc2)cc1C	
0.0519			0.0076	0.21	C=CC(=O)NCCNC(=O)c1sc2nccc3c2c1NC(=O)N3c1ccc(Oc2ccccc2)cc1C	
0.217			0.03	0.64	C=CC(=O)N1CC[C@H](NC(=O)c2sc3nccc4c3c2NC(=O)N4c2ccc(Oc3ccccc3)cc2C)C1	
0.0123			0.013	0.22	C=CC(=O)N1CCC[C@@H](NC(=O)c2sc3nccc4c3c2NC(=O)N4c2ccc(Oc3ccccc3)cc2Cl)C1	

Source: ChEMBL document CHEMBL4814076, “Discovery of a Potent and Selective Covalent Inhibitor of Bruton's Tyrosine Kinase with Oral Anti-Inflammatory Activity” (ACS Med Chem Lett, 2021)
